This is a sample that favours compounds with a hit; in the whole collection about 3.1% have one here.
Bfl-1 A1 inh: caspase 3/7 activation in MEF A1-2A-BIM cells, primary screen, A1 inhibitor project, cell-based, luminescence, HTS. caspase activation, % (concentration not given with the values). AID 2462, 2010. actives 0.066% (n = 330,000). Caspase-Glo 3/7 luminescence, 3 h; percent of clofoctol response, vehicle zero;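 active = over half of replicate activation scores above 10%, or exactly half above 10 with the replicate mean above 10; inconclusive = replicate mean below 10 yet half the replicates above 10; inactive = over half of replicates below 10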
CSC inhib: cancer stem cell viability inhibitors, primary screen, luminescence; cancer stem cell-like cells viability; inhibition, % at 7.5 µM; actives 1.1% (n = 300,000); in the data active = inhibition above about 75%; inconclusive = no clear call, values can overlap the other calls; tested in HMLE shEcad cells
TAG inh: inhibitors of triacylglycerol accumulation, primary screen, cell-based, uHTS, fluorescence, H9c2. H9c2 cells, Nile Red lipid (TAG) fluorescence; cells loaded with 200 µM oleic acid. inhibition, % at 12.5 µM. actives 0.66% (n = 230,000);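 active = pattern-corrected inhibition of lipid staining of at least 50% with the nuclear-stain viability signal not falling by more than 50%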;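 note: 0% = DMSO wells and 100% = triacsin C control wells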
Beta cell apopt: inhibitors of cytokine-induced beta cell apoptosis, primary screen, luminescence; protection from apoptosis, % (test concentration not listed); AID 435005, 2010; actives 0.8% (n = 300,000); INS-1E cytokine-induced death, ATP luminescence, 48 h; percent of positive-control rescue, neutral wells zero;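 active = Every replicate reaches about 75%, or at least half do and their mean reaches it too, limit read from the data; inconclusive = At least half of replicates reach the limit but their mean does not; inactive = Under half of replicates reach the limit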;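 note: 0% = cytokine-treated negative control wells and 100% = positive control rescue; higher means more ATP so stronger rescue from cytokine killing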
Calb FLC: C. albicans growth inhibition with fluconazole, primary screen, CaCi-2 strain, Alamar Blue fluorescence; C. albicans CaCi-2 + fluconazole, 48 h; growth inhibition, % (concentration not given with the values); AID 1979, 2009; actives 0.57% (n = 300,000);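 active = growth inhibition above about 58% in most replicates, limit read from the data, passing the limit was not always enough; inconclusive = exactly half the replicates above a set limit; inactive = most replicates below a set limit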;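 note: all wells also contain fluconazole at 8 µg/ml as a sub-toxic cotreatment; 0% = median of DMSO wells and 100% = median of geldanamycin control wells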
T cruzi inh: inhibitors of intracellular T. cruzi growth, primary screen, luminescence, NIH3T3 host cells | T. cruzi beta-gal in NIH3T3, 90 h | inhibition, % (no concentration beside the values) | actives 1.4% (n = 300,000) | AID 1885, 2009;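 active = mean inhibition across valid replicates above about 55%, limit read from the data; inconclusive = mean below that limit but half or more replicates reach it; inactive = mean below it, under half of replicates reach it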;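 note: signal also drops with host cell toxicity which is not excluded here; 0% = plate median of DMSO wells and 100% = zero luminescence signal; higher percent means less beta-gal luminescence so fewer parasites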
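Assay system: NIH/3T3 host cells with β-galactosidase reporter T. cruzi; input: 5,000 host fibroblasts per well; compound: single 50 nL compound addition per well in DMSO; timing: ≥90 h infection period, 3 h prior cell attachment; measured by: GalScreen β-gal luminescence, detergent lysis, 60 min; evaluation: percent inhibition of parasite-derived β-gal signal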
* hit, by the source's call; ? = inconclusive; nt = not tested or not shown.

SMILES | Bfl-1 A1 inh | CSC inhib | TAG inh | Beta cell apopt | Calb FLC | T cruzi inh
COC(=O)c1ccccc1C(=O)N1CCCC(CCC(=O)NCc2ccc(F)c(F)c2)C1 (stereo not given) | 0 | -9 | -8 | -4 | 2 | 16
CCc1ccccc1NC(=O)c1ccc([N+](=O)[O-])s1 | 0 | 15 | 10 | 21 | -1 | 60*
CC[C@H](C)Cc1cn([C@@H](CCCN=C(NC(=O)OC(C)(C)C)NC(=O)OC(C)(C)C)C(=O)NCCCCCCCCCCC(=O)N2CCN(C(=O)OC(C)(C)C)CC2)nn1 | 0 | 43 | 15 | 39 | 86* | 59*
COc1ccc(CNCCC(c2ccc(OC)cc2)c2ccccc2OC)cc1 (stereo not given) | 1 | 14 | nt | 6 | 0 | 43
O=C(NC(NC(=S)Nc1ccccc1Cl)C(Cl)(Cl)Cl)c1cccc(Cl)c1 (stereo not given) | 0 | 111* | nt | 49 | -26 | 60*
O=C(Nc1nc2c(s1)CN(Cc1ccccc1)CC2)c1cccc(S(=O)(=O)N2CCc3ccccc32)c1 | 0 | 41 | 9 | 2 | 5 | 30
S=c1[nH]nc(-c2ccccc2)n1/N=C/c1cccs1 | 0 | 0 | nt | -4 | 105* | -2
COc1ccc(NC(=O)CN2C(=O)c3ccccc3S2(=O)=O)cc1S(=O)(=O)N1CCOCC1 | nt | nt | 9 | nt | nt | nt
COc1ccc(NC(=O)C2CCCCN2N)cc1OCC(C)C (stereo not given) | -1 | -1 | nt | -6 | -9 | -9
O=C(Nc1cccnc1)c1cc(S(=O)(=O)N2CCCCC2)c(Cl)cc1Cl | 0 | 2 | nt | 4 | -11 | -15
CC(NC(=O)C1CCN(S(=O)(=O)c2ccc3c(c2)NC(=O)CO3)CC1)c1ccccc1 (stereo not given) | 0 | -17 | nt | -6 | 1 | -10
Cc1ccc(-c2nc3c(c(=O)[nH]c(=O)n3CC(C)C)n2CC(C)C)cc1[N+](=O)[O-] | 0 | -11 | 6 | 14 | 24 | 58*
COc1ccc2cc1Oc1ccc(cc1)CC1c3c(cc(OC)c4c3Oc3cc5c(cc3O4)CCNC5C2)CCN1C (stereo not given) | 0 | -3 | nt | nt | 9 | 66*
COc1ccc(CCN(C)CC(=O)Nc2c(C)cc(C)cc2C)cc1OC | 3 | -3 | nt | -1 | -2 | 61*
COC(=O)CCN(C(=O)c1cc([N+](=O)[O-])cc([N+](=O)[O-])c1)c1ccccn1 | 1 | -13 | 8 | -2 | -3 | 65*
COc1cc2c(cc1OC)[C@@H]1Cc3ccc(OC)c(OC)c3CN1CC2 | 0 | -11 | nt | -15 | -8 | 56*
CCCCCc1cc(=O)oc2c(C(CCN3CCCC(C)C3)c3ccc(OC)cc3)c(OC)cc(OC)c12 (stereo not given) | 1 | 102* | 96* | 109* | 1 | 66*
O=C(Cc1ccc(Cl)cc1)Nc1ccc(Br)cc1 | 0 | 6 | -53 | -3 | 42* | 5
CCN1CCN(S(=O)(=O)c2cc3c(cc2Cl)NC(=O)CO3)CC1 | 1 | -17 | -5 | -7 | 4 | -4
O=C(NCc1ccco1)c1ccc2c(c1)N(Cc1ccccc1)CCS2 | -1 | 129* | 0 | -1 | 4 | -5
NC(=O)C[C@H](N)c1cn([C@@H](CC(N)=O)C(=O)N2CCNCC2)nn1 | 0 | 3 | -40 | -1 | nt | nt
CC(=O)OCC(=O)Nc1ccc([N+](=O)[O-])cc1Cl | 0 | -14 | 1 | -6 | 1 | -4
CCCC[n+]1ccn(-c2nc3ccccc3nc2[N-]S(=O)(=O)c2ccc(Br)cc2)c1 | 0 | 4 | -2 | -1 | -5 | 3
CC1CCN(C(=O)C(=O)c2cn(CC(=O)N3CCCCCC3)c3ccccc23)CC1 | -1 | nt | 39 | 5 | -11 | 55*
CC1(C)C[C@@H]2C[C@@](C)(CN2C(=O)c2cc(COc3cccc(C(F)(F)F)c3)on2)C1 | 2 | 96* | -45 | 104* | 5 | 33
SMILES | Bfl-1 A1 inh | CSC inhib | TAG inh | Beta cell apopt | Calb FLC | T cruzi inh
O=C(Nc1cc(F)cc(F)c1)c1ccc(NCCCN2CCCCCC2)c([N+](=O)[O-])c1 | 0 | 44 | 21 | 2 | 98* | 19
Cn1c(=O)[nH]c2c(c1=O)CCO2 | nt | nt | 7 | nt | nt | nt
CCN1CCN(c2ccc(S(=O)(=O)N3CCCCC3)cc2NC(=O)COc2ccccc2)CC1 | 0 | -6 | -1 | nt | -6 | 58*
COC(CNC(=O)c1cccnc1)OC | 1 | -3 | 13 | -4 | ? | -2
O=C(NCC(c1cccnc1)N1CCN(c2ccc(F)cc2)CC1)OCc1ccccc1 (stereo not given) | 0 | 4 | -7 | 1 | 21 | 60*
COc1cc(/C=N/NC(=O)CSc2cc(C)c(Br)cc2C)ccc1O | 1 | 3 | -17 | 0 | 27 | -7
Cc1c(C(=O)N2CCC(Cc3ccccc3)CC2)sc2ncnc(N3CCC(C)CC3)c12 | -1 | 60 | nt | -3 | 1 | 72*
CCOC(=O)c1c(-c2ccccc2)csc1NC(=S)N(CC)CC | nt | nt | -10 | nt | -14 | 23
COc1ccc(CCNC(=O)COc2ccc3c(C)cc(=O)oc3c2)cc1OC | 0 | 0 | nt | nt | 5 | -3
O=C(Nc1nc(-c2ccccc2)cs1)Nc1ccc(F)cc1F | -2 | 15 | 7 | 13 | -6 | 26
CCOc1ccc(-n2c(C)cc(C(=O)CCl)c2C)cc1 | 0 | 17 | 59* | 36 | 91* | 86*
CCn1c(=N)n(CC(=O)c2ccc(Cl)c(Cl)c2)c2ccccc21 | 1 | 42 | nt | 4 | 23 | 17
Cc1cccc(NC(=O)c2nc[nH]c2C(=O)NC2CCN(C(=O)OC(C)(C)C)CC2)c1 | -1 | ? | 9 | 3 | nt | nt
COC(=O)c1ccc(NC(=O)CSc2ccc(-c3ccccn3)nn2)cc1 | 1 | 12 | 3 | -17 | nt | 3
CCCNC(=O)N(C)C[C@H]1Oc2ncc(Br)cc2C(=O)N([C@H](C)CO)C[C@H]1C | nt | nt | -13 | nt | nt | nt
Cc1ccc(F)c([C@H]2C3C=CCC(c4ccccc4)C3C(=O)N2Cc2ccccc2)c1 (stereo not given in full) | 3 | 122* | -2 | 109* | -6 | 24
Cc1sc2ccccc2c1CNC[C@H]1O[C@@H](n2cnc(C(N)=O)n2)[C@H](O)[C@@H]1O | nt | nt | -1 | nt | nt | nt
Cc1ccc(N2CCC(N3CCN(C)C(CCO)C3)CC2)cc1 (stereo not given) | 0 | 36 | -4 | nt | -2 | -1
Cn1nccc1C(=O)NC1CCCc2c1cnn2-c1ccc(C(C)(C)C)cc1 (stereo not given) | 2 | -6 | -8 | 116* | -4 | -6
Cc1cccc(N=N/C(=C\O)C(=O)c2cccs2)c1 | -1 | 92* | 4 | 13 | -16 | 29
CCCCCC(=O)N/N=C/c1ccc([N+](=O)[O-])o1 | 2 | -19 | nt | 44 | -9 | 76*

Compound activity: PubChem, several laboratories
